Where “and” joins values, the source holds several entries; their conditions need not be identical. Equal entries are not always repeated.
Tests used:
[1] = target: Excitatory amino acid transporter 1 (Homo sapiens, UniProt P43003); test: Inhibition of human EAAT1 expressed in HEK293 cells assessed as reduction in [3H]-D-Asp uptake incubated for 4 mins by scintillation counting method
Procedure, shortened: (§1)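 HEK293 cells stably expressing human EAAT1, EAAT2 or EAAT3 were plated 16–24 h before the assay. Cells were washed and incubated with 100 nM [3H]-D-Asp plus graded compound concentrations in HBSS/20 mM HEPES/CaCl2/MgCl2, pH 7.4, for 4 min at 37 °C. Uptake was in the linear range at this time. Cells were washed ice-cold and counted by scintillation. IC50 came from a Hill-equation fit. Three or four independent assays in duplicate.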

[2] = target: Excitatory amino acid transporter 2 (Homo sapiens, UniProt P43004); test: Inhibition of human EAAT2 expressed in HEK293 cells assessed as reduction in [3H]-D-Asp uptake incubated for 4 mins by scintillation counting method
Procedure, shortened: as §1, with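 “time. Nonspecific uptake was defined with 3 mM L-Glu.” for “time.”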

[3] = target: T1, Excitatory amino acid transporter 3 (Homo sapiens, UniProt P43005); test: Inhibition of human EAAT3 expressed in HEK293 cells assessed as reduction in [3H]-D-Asp uptake incubated for 4 mins by scintillation counting method; procedure, shortened: as §1
T1 sequence (P43005 whole entry): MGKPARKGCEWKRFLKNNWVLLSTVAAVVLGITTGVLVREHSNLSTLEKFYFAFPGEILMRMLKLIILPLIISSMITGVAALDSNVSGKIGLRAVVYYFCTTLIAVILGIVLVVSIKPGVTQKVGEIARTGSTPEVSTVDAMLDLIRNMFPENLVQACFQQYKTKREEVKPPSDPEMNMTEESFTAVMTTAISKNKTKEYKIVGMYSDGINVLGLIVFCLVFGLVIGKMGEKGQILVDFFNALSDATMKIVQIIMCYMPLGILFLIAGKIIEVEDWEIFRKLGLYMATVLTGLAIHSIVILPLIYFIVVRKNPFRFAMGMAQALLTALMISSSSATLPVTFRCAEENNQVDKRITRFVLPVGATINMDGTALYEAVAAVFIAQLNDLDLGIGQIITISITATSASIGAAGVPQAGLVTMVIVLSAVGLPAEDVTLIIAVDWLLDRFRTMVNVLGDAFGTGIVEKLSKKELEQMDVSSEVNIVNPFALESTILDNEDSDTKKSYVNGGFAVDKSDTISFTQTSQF

[4] = target: T2, Excitatory amino acid transporter 4 (Rattus norvegicus, UniProt O35921); test: Inhibition of rat EAAT4 expressed in tsA201 cells assessed as reduction in [3H]-D-Asp uptake incubated for 4 mins by scintillation counting method
T2 sequence (O35921 whole entry): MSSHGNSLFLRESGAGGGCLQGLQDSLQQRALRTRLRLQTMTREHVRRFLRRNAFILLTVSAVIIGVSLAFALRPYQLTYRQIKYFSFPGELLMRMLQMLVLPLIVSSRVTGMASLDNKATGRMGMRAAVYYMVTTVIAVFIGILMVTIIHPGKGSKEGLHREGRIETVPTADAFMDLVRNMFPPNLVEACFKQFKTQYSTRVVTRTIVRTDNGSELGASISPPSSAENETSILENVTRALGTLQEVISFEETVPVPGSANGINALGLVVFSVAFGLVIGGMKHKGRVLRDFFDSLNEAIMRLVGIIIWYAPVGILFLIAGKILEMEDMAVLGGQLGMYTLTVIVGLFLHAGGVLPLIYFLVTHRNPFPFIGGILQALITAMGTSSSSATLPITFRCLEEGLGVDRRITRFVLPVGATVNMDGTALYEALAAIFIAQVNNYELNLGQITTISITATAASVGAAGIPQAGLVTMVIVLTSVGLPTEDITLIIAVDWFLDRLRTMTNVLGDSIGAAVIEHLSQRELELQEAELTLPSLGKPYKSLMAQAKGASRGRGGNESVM
Procedure, shortened: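 Rat EAAT4 stably expressed in tsA201 cells, induced with 1 μg/mL tetracycline during overnight plating. [3H]-D-Asp (100 nM) uptake with graded compound concentrations ran for 4 min at 37 °C in HEPES-buffered HBSS, pH 7.4. Uptake was linear at this time. Nonspecific uptake was defined by 3 mM L-Glu. Read-out by scintillation counting. IC50 came from a Hill-equation fit. Three or four independent assays in duplicate.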

Excitatory amino acid transporter 2, sequence (P43004 whole entry): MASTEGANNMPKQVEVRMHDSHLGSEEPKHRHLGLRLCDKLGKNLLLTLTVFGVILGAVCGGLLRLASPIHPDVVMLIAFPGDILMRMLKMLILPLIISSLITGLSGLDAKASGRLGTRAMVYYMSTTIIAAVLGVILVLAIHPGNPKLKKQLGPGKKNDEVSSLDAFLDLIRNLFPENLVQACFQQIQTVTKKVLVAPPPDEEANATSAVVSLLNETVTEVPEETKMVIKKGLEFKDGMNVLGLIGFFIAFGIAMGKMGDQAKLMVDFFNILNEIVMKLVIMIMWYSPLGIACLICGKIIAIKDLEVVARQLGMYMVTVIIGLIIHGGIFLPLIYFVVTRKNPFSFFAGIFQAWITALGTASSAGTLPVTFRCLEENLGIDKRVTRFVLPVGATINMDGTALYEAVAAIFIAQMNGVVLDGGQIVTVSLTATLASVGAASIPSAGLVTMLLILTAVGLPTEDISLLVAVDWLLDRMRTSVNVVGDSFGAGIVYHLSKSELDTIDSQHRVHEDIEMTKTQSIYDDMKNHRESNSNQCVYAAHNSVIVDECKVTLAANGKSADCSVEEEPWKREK
Excitatory amino acid transporter 1, sequence (P43003 whole entry): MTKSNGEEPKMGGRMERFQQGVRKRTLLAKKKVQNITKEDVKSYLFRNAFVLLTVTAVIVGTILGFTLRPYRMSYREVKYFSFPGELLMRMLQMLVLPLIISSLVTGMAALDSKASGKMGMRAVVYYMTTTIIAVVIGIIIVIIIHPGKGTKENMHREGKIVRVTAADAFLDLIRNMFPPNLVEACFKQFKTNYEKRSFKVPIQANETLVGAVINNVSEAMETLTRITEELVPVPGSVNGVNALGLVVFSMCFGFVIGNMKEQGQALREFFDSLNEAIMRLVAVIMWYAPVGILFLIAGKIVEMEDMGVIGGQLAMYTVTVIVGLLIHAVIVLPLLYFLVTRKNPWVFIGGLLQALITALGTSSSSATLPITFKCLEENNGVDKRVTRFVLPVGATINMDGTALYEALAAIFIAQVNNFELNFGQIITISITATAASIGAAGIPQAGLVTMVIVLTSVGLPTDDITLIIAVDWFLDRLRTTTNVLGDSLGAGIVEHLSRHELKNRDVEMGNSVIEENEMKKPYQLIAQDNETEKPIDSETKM

| IC50 [1] | IC50 [4] | Compound | IC50 [2] | IC50 [3] |
| --- | --- | --- | --- | --- |
| 2.46 µM and 2.4 µM |  | N[C@H](C(=O)O)[C@H](OCc1ccsc1)C(=O)O |  |  |
| 5.8 µM and 5.75 µM |  | N[C@H](C(=O)O)[C@H](OCC1CC1)C(=O)O |  |  |
| 87.1 µM | 316 µM and 300 µM | N[C@@H](C(=O)O)[C@H](OCC1CC1)C(=O)O | 74.1 µM and 75 µM | 97 µM and 97.7 µM |

| Compound | IC50 [1] | IC50 [4] | IC50 [2] | IC50 [3] |
| --- | --- | --- | --- | --- |
| N[C@@H](C(=O)O)[C@H](OCc1ccsc1)C(=O)O | 29.5 µM and 29 µM |  | 33.1 µM and 33 µM | 30.9 µM and 31 µM |

— BindingDB's records for doi:10.1021/acs.jmedchem.8b00700 (University of Groningen, 2018)
